# Screens from PubChem.
# Shown are actives, neighbours in structure and some others; about 12% of the full set was active somewhere.
# Arbovirus inh: arbovirus infection inhibition; arbovirus infection cell-based antiviral screen; inhibition, % at 10 µM; actives 0.37% (n = 200,000); AID 1251; in the data active means inhibition above about 30%
# PKD1 kinase inh: inhibitors of human PKD1 kinase. Q15139. PKD1 kinase fluorescence polarization assay. inhibition, % (concentration not given with the values). actives 0.056% (n = 200,000). AID 797
# Rad51 HR inh: blocks human Rad51 in homologous recombination | actives 0.085% (n = 200,000) | Q06609 | inhibition, % at 10 µM | hRad51 DNA strand exchange, fluorescence dequenching;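 active means inhibition above 40% at the single screening dose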;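 further: 0% = DMSO control wells and 100% = blanks with heterologous ssDNA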
# Target sequence (Q06609 whole entry, looked up): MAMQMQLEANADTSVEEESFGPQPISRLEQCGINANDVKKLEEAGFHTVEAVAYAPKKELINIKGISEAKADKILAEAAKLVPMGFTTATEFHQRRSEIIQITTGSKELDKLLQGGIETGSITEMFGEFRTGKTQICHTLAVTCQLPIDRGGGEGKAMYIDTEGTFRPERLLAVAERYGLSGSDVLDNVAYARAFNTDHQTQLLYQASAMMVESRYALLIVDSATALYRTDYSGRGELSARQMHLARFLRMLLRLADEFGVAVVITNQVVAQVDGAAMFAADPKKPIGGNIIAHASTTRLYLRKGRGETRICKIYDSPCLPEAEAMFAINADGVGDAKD
#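 Read-out basis: percent inhibition relative to plate controls and blanks / Assay system: human Rad51 nucleoprotein filaments preassembled on unlabelled ssDNA / Timing: filaments 15 min 37 °C, then compound 30 min / Control set: per-plate controls and blanks / Technique: fluorescence dequenching at 485/520 nm / Compound: 10 µM final, single point / Also added: Fluorescein- and BHQ1-tagged 47-mer duplex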
# Wee1 stabilizer: human Wee1 degradation inhibition, primary screen; HeLa Luc-Wee1K328M stability, luciferase luminescence; 100% = proteasome inhibitor MG132 effect; actives 1.2% (n = 220,000); P30291; AID 1321; reporter increase, % at 5 µM;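 active means activation above the mean of all tested compounds plus 3 SD, set per screening run, cut at about 8.8% in these data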;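 further: cells exposed to compound for 20 h before luminescence read; 0% = DMSO alone and 100% = MG132 at 30 µM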
# CHOP inhibitor: blocks CHOP induction under ER stress; actives 3.8% (n = 220,000); inhibition, % at 10 µM; CHO-K1 CHOP-promoter luciferase, tunicamycin-induced, 15-18 h;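 active means compounds that reduced the stress-induced luciferase reporter signal by more than about 70% of percent inhibition, limit read from the data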;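 further: 0% = tunicamycin plus vehicle and 100% = wells without tunicamycin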
# Lmaj promast: inhibitors of Leishmania major promastigote growth. Leishmania major promastigotes, resazurin fluorescence viability. inhibition, % at 10 µM. actives 9% (n = 200,000);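 further: promastigotes grown with compound for 44 hours at 28 °C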
# Numbers without * were called inactive; / = no result given. Unless noted, no stated cut-off is given here; in the data, active means inhibition above about 50%; inactive means the rest.
SMILES,Arbovirus inh,PKD1 kinase inh,Rad51 HR inh,Wee1 stabilizer,CHOP inhibitor,Lmaj promast
O=C(Nc1nnc(CSCc2ccccc2F)s1)c1cccc([N+](=O)[O-])c1,16,3,-5,1,-2,95*
CC(C)NC(=O)C1CCN(C2CCN(CC3CC=CCC3)CC2)CC1 (stereo not drawn),-24,1,-5,4,-14,9
CC(NC(=O)COC(=O)[C@@H]1CCCN1S(=O)(=O)c1ccccc1F)C12CC3CC(CC(C3)C1)C2 (stereo partly drawn),11,3,4,2,40,96*
COc1ccc(/C=C/c2nc3sc4c(c3c(=O)o2)CCC4)cc1,/,-3,-50,0,/,-4
Cc1cc(C)c(NC(=S)N(Cc2cccnc2)Cc2ccco2)c(C)c1,2,-10,10,1,38,88*
c1csc(CNc2nc(-c3cccs3)nc3ccccc23)c1,-17,-13,25,3,-6,83*
CN(C)CCNC(=O)/C(=C/c1ccc(-c2ccc(Cl)cc2Cl)o1)NC(=O)c1ccccc1,-35,14,-4,-2,45,100*
COCCN1CC(=O)N(c2cccc(C)c2C)C(c2ccc(Cl)cc2)C1=O (stereo not drawn),1,-11,10,2,7,0
CCOc1ccc(-c2noc(CCC(=O)O)n2)cc1,0,0,1,2,85*,-8
CC1CCN(C(C)C(=O)Nc2ccccc2-c2ccccc2)CC1 (stereo not drawn),4,-1,-5,0,70,51*
Cc1ccc(C)c(N2CCN(S(=O)(=O)c3cccc4cccnc34)CC2)c1,-3,4,7,0,8,66*
O=C(Nc1ccccc1N1CCN(C(=O)c2ccc(Cl)cc2)CC1)c1ccc2c(c1)OCO2,-6,-9,4,0,13,26
COc1ccc(/C=N/NC(=O)c2cc(=O)[nH]c3ccccc23)cc1OC,2,-1,3,-3,-3,-7
N#Cc1cccnc1N1CCC(C(N)=O)CC1,/,/,18,6,7,/
CCOC(=O)/C(C#N)=N/Nc1ccccc1C#N,/,/,-4,-3,8,/
COc1ccc(-c2noc(-c3ccccc3-c3ccccc3)n2)cc1OC,31*,5,/,1,-9,-1
CCn1c(=O)n(CC)c2cc(S(=O)(=O)N3CCc4ccccc43)ccc21,-18,6,-7,0,/,87*
CCOc1ccc(NC(=O)CC2C(=O)N(c3ccccc3)C(=S)N2Cc2ccccn2)cc1 (stereo not drawn),2,4,-1,3,13,9
Cc1ccnc(N2CCC(C(=O)NNC(=O)COc3cccc4ccccc34)CC2)n1,-6,6,2,0,10,-9
Cc1csc2c(=O)[nH]cnc12,1,0,15,-1,-2,-3
CN1C(C(=O)NCc2cccc(C(F)(F)F)c2)CC2Cn3c(nc4cc(Cl)c(Cl)cc43)C21 (stereo not drawn),/,/,-6,/,0,/
Fc1cccc2sc(N3CCCC3)nc12,11,0,13,-1,-7,0
Cc1oc2c(c1C(=O)c1ccc(Cl)cc1)C(=O)C(=O)c1ccccc1-2,-44,-3,/,-1,-21,101*
COc1ccc(C(=O)Nc2c(Cl)cc(Cl)cc2C(=O)N2CCOCC2)cc1,2,-2,/,8.9*,0,6
CCCSc1nc2c(c(=O)[nH]c(=O)n2C)n1Cc1ccc(C)cc1,-15,-15,3,6,81*,4
SMILES,Arbovirus inh,PKD1 kinase inh,Rad51 HR inh,Wee1 stabilizer,CHOP inhibitor,Lmaj promast
CC(=O)Oc1cc2c(cc1Cl)C(c1cccs1)CC1(CC(C)(C)NC(=S)N1)O2 (stereo not drawn),3,-4,0,2,13,34
CN(C)C(CNC(=S)Nc1ccc(F)cc1)c1cccnc1 (stereo not drawn),6,-4,/,10*,4,-3
CC1C/C(=N/NC(=O)c2ccc(CSc3nc4ccccc4[nH]3)cc2)CC(C)(C)C1 (stereo not drawn),-3,-12,-4,5,75*,39
Cc1c(C(=O)Nc2ccccc2C(=O)N2CCOCC2)cccc1[N+](=O)[O-],6,-8,0,-1,-23,1
C/C(=N\NC(=O)COc1ccc(C(C)(C)C)cc1)c1ccc(-n2ccnc2)cc1,-15,-8,2,1,95*,52*
Cc1c(C(=O)N2CCN(Cc3ccc4c(c3)OCO4)CC2)cccc1[N+](=O)[O-],-2,-3,/,0,38,-6
CS(=O)(=O)N1CCc2cc(S(=O)(=O)N3CCN(Cc4ccc5c(c4)OCO5)CC3)ccc21,-2,-7,-1,-2,-25,89*
CC(C)C(c1nnnn1C1CCCC1)N1CCCc2ccccc21 (stereo not drawn),6,-5,-4,-4,62,45
CN1/C(=C\C(=O)COc2ccc3c(c2)OCO3)C(C)(C)c2ccccc21,17,5,/,0,85*,32
COc1ccc(N=C2SC(C(=O)Nc3ccc(OC)cc3)CC(=O)N2CCN2CCOCC2)cc1 (stereo not drawn),-5,21,/,0,7,58*
COc1ccc(S(=O)(=O)N[C@@H](C)C(=O)OCC(=O)Nc2cc3oc4ccccc4c3cc2OC)cc1,-6,-6,-1,2,-16,34
COc1ccc(NC(=O)c2ccccn2)cc1,-7,-1,-5,1,23,-10
CN(C)S(=O)(=O)c1ccc(C(=O)NNc2nc(-c3ccccc3)c3cc(Br)ccc3n2)cc1,-18,-1,16,-2,34,71*
CCCCOc1ccc(NC(=S)Nc2cc(C)nc(SCCCC)n2)cc1,13,1,7,4,62,-4
O=C(CSc1ccc(F)cc1)Nc1ccc(C2SCCS2)cc1,/,/,3,9.5*,-4,/
O=C(Nc1cccc(S(=O)(=O)N2CCCCC2)c1)c1c2c(nc3ccccc13)CCN(Cc1ccccc1)C2,-16,-2,-3,0,7,90*
S=C(Nc1cccc(Cl)c1)Nc1cccc2cnccc12,25,7,-3,-2,22,9
CC(/C=C1\SC(=S)N(CCCC(=O)Nc2ccc(C(=O)O)c(O)c2)C1=O)=C\c1ccccc1,14,-2,-7,0,5,-5
O=C(CSc1nc(-c2ccc(F)cc2)cc(C(F)(F)F)n1)Nc1ccc2c(c1)OCO2,-23,-10,/,0,73*,28
CC(=O)n1cc([C@H]2C=C(C(=O)NCc3ccccc3)O[C@@H](OCCCCO)C2)c2ccccc21,7,7,-1,5,16,7
Cc1cc(C)cc(NCCC#N)c1,2,4,9,1,-9,-6
CCOc1ccc2c(c1)C(N(CCN1CCOCC1)C(=O)Nc1ccccc1)CC(C)(C)O2 (stereo not drawn),5,-4,-4,-1,-9,27
CC(C)NCCCOc1ccc(Cl)cc1Br,-26,5,7,-2,-7,94*
O=C1c2ccccc2C(O)(c2ncc[nH]2)N1CCc1ccccc1 (stereo not drawn),13,-13,7,-2,12,95*
c1ccc(-c2nc(N3CCOCC3)c3ccccc3n2)nc1,6,2,-1,0,21,99*
